According to ChEMBL document CHEMBL1145100, “Structure-activity relationship of imidazo[1,2-a]pyridines as ligands for detecting beta-amyloid plaques in the brain” (J Med Chem, 2003):

Molecular target: Amyloid-beta precursor protein (Homo sapiens, UniProt P05067)
Assay: Inhibition constant against [125I]-7 (TZDM) binding to Amyloid beta 1-40 aggregates
Summary of the method: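 Abeta40 peptide aggregated at 0.5 mg/mL in pH 7.4 buffer (10 mM sodium phosphate, 1 mM EDTA), 37 °C for 36-42 h with shaking. Competition in 1 mL of 40% EtOH: fibrils 10-50 nM final, radiotracer 0.05 nM, inhibitors 10^-5 to 10^-10 M. Nonspecific binding with 2 µM thioflavin-T. Incubated 3 h at room temperature, then GF/B filtration with 10% ethanol washes and gamma counting. Ki from nonlinear regression.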

Chain of Amyloid-beta precursor protein (P05067 whole entry): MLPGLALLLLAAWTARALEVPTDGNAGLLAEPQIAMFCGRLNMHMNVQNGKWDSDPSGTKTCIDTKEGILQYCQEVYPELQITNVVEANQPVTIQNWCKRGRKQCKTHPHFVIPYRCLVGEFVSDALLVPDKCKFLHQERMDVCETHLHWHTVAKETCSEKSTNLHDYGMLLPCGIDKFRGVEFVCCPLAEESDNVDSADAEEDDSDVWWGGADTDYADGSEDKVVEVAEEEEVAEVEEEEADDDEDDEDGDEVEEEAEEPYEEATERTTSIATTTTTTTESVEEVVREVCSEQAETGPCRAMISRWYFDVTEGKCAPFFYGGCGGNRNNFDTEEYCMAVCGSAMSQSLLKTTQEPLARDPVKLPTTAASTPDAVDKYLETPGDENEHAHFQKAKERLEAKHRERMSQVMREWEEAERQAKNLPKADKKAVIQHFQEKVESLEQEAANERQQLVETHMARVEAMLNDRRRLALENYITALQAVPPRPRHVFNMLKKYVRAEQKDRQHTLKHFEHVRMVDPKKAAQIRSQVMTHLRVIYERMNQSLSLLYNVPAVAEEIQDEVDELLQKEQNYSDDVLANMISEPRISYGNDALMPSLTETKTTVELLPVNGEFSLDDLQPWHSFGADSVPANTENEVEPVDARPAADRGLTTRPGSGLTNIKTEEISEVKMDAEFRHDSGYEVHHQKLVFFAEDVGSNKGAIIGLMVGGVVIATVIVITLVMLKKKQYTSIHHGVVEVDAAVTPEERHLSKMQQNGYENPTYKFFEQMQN

Ki: > 2000 nM
SMILES: CN(C)c1ccc(-c2cn3ccccc3n2)cc1
